Screening data (PubChem BioAssay)
Shown are actives, neighbours in structure and some others; about 3.5% of the full set was active somewhere.
RGS4 block: human RGS4 inhibition; HEK293 M3R/RGS4 inducible, Fluo-4 calcium flux; active compounds read high; triggered by carbachol at its EC20; B-score at 10 µM; AID 463165; P49798; hit rate 0.45% among 310,000;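 active = B-score, a plate-corrected calcium signal, over three deviations above library mean, with baseline fluorescence within five deviations of library mean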;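 note: RGS4 expression induced by doxycycline in cells with stable M3 receptor; B-score is computed from the integrated fluorescence ratio over baseline after carbachol; higher B-score means a larger calcium signal and so more RGS4 inhibition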
Target sequence (P49798 whole entry, looked up): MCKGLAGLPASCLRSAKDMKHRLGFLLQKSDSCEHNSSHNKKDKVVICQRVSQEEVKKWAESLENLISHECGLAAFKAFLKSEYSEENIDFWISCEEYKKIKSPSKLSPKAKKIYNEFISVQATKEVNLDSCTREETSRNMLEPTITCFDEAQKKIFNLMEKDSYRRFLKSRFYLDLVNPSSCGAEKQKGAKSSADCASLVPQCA
MrgX1 agonist: activates human MrgX1 receptor signaling; Q96LB2; MrgX1-HEK293 cells, Fluo-4 calcium fluorescence, agonist mode; active compounds read high; B-score at 10 µM; hit rate 0.44% among 310,000; AID 588627;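 active = calcium response B-score plate-corrected fluorescence ratio at least 3 library SD, with starting fluorescence B-score inside 5 SD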
Target sequence (Q96LB2 whole entry, looked up): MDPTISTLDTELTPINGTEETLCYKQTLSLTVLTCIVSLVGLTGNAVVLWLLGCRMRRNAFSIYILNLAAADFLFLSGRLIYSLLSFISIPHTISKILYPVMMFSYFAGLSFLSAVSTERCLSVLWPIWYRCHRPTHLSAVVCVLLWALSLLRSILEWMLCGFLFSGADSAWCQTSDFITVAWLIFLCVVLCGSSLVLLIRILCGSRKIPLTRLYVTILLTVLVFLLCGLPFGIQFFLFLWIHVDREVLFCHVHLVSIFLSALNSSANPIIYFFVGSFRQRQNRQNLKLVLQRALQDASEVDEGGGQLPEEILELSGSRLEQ
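System – MrgX1-expressing HEK293 cells · Incubation – cells plated overnight, dye loaded 0.5 h 37 °C, 0.5 h room temperature · Technique – kinetic Fluo-4 NW fluorescence of intracellular calcium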
MrgX1 antagonist: blocks BAM8-22 activation of human MrgX1 receptor. hit rate 1.3% among 310,000. Q96LB2. B-score at 10 µM. MRGX1-HEK293 calcium flux, Fluo-4, BAM8-22 antagonism; active compounds read low;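 active = calcium-response B-score plate-corrected more than 3 library SD below zero, starting fluorescence within 5 deviations, no agonist response on first addition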;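 note: peak minus trough fluorescence over baseline after final BAM8-22 challenge near maximal dose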
RGS4 act: potentiators or activators of RGS4 | HEK293 M3R/inducible RGS4, carbachol calcium flux Fluo4; active compounds read low | B-score at 10 µM | hit rate 0.92% among 310,000 | AID 463111;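 active = B-score of the integrated calcium signal more than 4 SD below the library mean, with starting fluorescence not abnormally high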;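 note: negative B-score means reduced calcium response which marks RGS4 activation or potentiation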
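Assay system: HEK293 FlpIn-TREx cells, stable M3R, doxycycline-inducible RGS4 / Probe or stimulus: carbachol, ECmax concentration / Times: overnight RGS4 induction, 30 min dye load 37 °C, 20 min compound RT / Signal: kinetic calcium fluorescence imaging with Fluo4-AM dye, 2 µM / Measure: Agonist-evoked peak-minus-minimum fluorescence over baseline, integrated ratio, B score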
MrgX1 PAM: allosterically activates human MrgX1 receptor signaling. Q96LB2. MrgX1-HEK293, Fluo-4 calcium flux, FDSS; active compounds read high. B-score at 10 µM. hit rate 0.63% among 310,000. AID 588675;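 active = plate-corrected calcium response at least 3 library SD above typical, normal starting fluorescence, not activating the receptor alone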;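 note: compound read alongside a low EC10 to EC30 dose of BAM8-22 agonist; peak minus trough fluorescence over baseline measured at the second addition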
MrgX1 allo conf: confirmation of human MrgX1 receptor positive allosteric modulators; shares compounds with MrgX1 PAM; MrgX1-HEK293, Fluo-4 calcium fluorescence, FDSS; activation (ratio percentage), % at 10 µM; hit rate 13% among 1,200;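 active = ratio at least 3 SD above the weak peptide control, stable starting fluorescence, no direct agonism earlier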;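 note: compound followed by low BAM8-22 agonist challenge near EC20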
MrgX1 ant reconf: reconfirmed antagonist of human MrgX1 receptor signaling. shares compounds with MrgX1 antagonist. MrgX1-HEK293, BAM8-22 calcium flux, Fluo-4; active compounds read low. remaining BAM8-22 calcium response % of control (active compounds read low), % at 10 µM. hit rate 19% among 2,300. AID 602420;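 active = remaining agonist calcium response no higher than 100% minus 3 SD of agonist-only control wells, with starting fluorescence near control levels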;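 note: agonist BAM8-22 given at a near maximal EC90 to ECmax level; peak minus minimum fluorescence divided by baseline after agonist addition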
HEK293 Ca flux: activity in parental HEK293 cells lacking MrgX1; shares compounds with MrgX1 antagonist; Fluo-4 calcium fluorescence, FDSS; fluorescence ratio F(max-min)/F0 at 10 µM; hit rate 2% among 4,000; AID 624111;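 active = duplicate-averaged calcium fluorescence ratio at least three times the standard deviation of buffer wells, a nonspecific response in parental cells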
HEK293 Ca counter: activity in parental HEK293 cells without MrgX1 | shares compounds with MrgX1 antagonist | parental HEK293 calcium flux, Fluo-4 fluorescence ratio; active compounds read high | fluorescence ratio F(max-min)/F0 at 10 µM | hit rate 0.4% among 4,000 | AID 624114;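 active = calcium fluorescence ratio, averaged over duplicates, at least 3 SD of the buffer-well ratio, meaning a nonspecific response in receptor-free cells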;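 note: untransfected parental HEK293 lacking MrgX1 used as counterscreen for MrgX1 allosteric activators; fluorescence change taken during the second addition on a kinetic imager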
HEK293 Ca cntr2: activity in parental HEK293 cells lacking MrgX1 receptor | Fluo-4 calcium fluorescence (FDSS); active compounds read high | AID 624115 | shares compounds with MrgX1 antagonist | fluorescence ratio F(max-min)/F0 at 10 µM | hit rate 8.7% among 4,000;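 active = calcium fluorescence ratio at least three times the spread of buffer wells, meaning a non-specific response in parental cells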
* hit, by the source's call; i = inactive; / = not tested or not shown.

SMILES	RGS4 block	MrgX1 agonist	MrgX1 antagonist	RGS4 act	MrgX1 PAM	MrgX1 allo conf	HEK293 Ca flux	HEK293 Ca counter	HEK293 Ca cntr2	others
O=C(COC(=O)c1ccc(S(=O)(=O)NCc2ccco2)cc1)Nc1ccc(Cl)cn1	i	i	i	i	8.12*	i	i	i	i
CCN(c1cccc2ccccc12)S(=O)(=O)c1ccc(Cl)nc1	i	i	i	i	i	/	/	/	/
COC(=O)C(Cc1ccccc1)N1CCS(=O)(=O)CC1 (configuration not stated)	i	i	i	i	i	/	/	/	/
CCC(=O)N(c1ccc(C(=O)O)cc1)c1nc(-c2ccc(OC)cc2)c(C)s1	i	i	i	i	6.48*	i	i	i	i
Cc1nc2c(C#N)cnn2c2c1CCN(Cc1ccccc1)N2C	i	i	i	i	i	/	/	/	/
Cc1ccc2c(c1)NC(=O)C(CC(=O)O)O2 (configuration not stated)	i	i	i	i	8.07*	i	i	i	i
CCOc1ccc2nc(SCC(=O)NCc3ccccc3OC)[nH]c2c1	i	i	i	i	15.3*	i	i	i	i
CC(=O)OCCNc1cc(SCc2ccco2)c2nonc2c1[N+](=O)[O-]	i	i	i	i	i	/	/	/	/
COc1ccc(C(=O)c2sc3nc(C)cc(-c4cccs4)c3c2N)cc1	i	/	/	i	/	/	/	/	/
Cc1cccc(OCC(=O)Nc2cc(S(=O)(=O)N3CCCCC3)ccc2N2CCN(C)CC2)c1	i	i	i	i	16.4*	i	i	i	i
CCN1CCN(CCNC(=O)c2ccc3c(c2)N(Cc2ccc(F)cc2)C(=O)/C(=C/c2ccccc2)S3)CC1	i	i	-16*	i	20.9*	i	i	i	i	MrgX1 ant reconf=65.7%*
COc1cccc(C(=O)NCCn2ccc3ccccc32)c1	i	i	i	i	8.85*	i	i	i	i
Cc1cc(N2CCN(c3ccccc3)CC2)n2cc(-c3ccccc3)nc2n1	i	i	i	i	i	/	/	/	/
O=C(NCc1ccccc1F)C(c1ccccc1)c1ccccc1	i	i	i	i	i	/	/	/	/
O=C(COc1ccc(Cl)cc1Cl)NCCC1=CCCCC1	i	i	i	i	16.4*	5.0%*	i	i	i
COn1c(SC2CCCCC2)nc2ccccc2c1=O	i	i	i	i	29.1*	49.0%*	i	i	i
CCCNC(=O)NC(=O)CSc1nnc(-c2c[nH]c3ccccc23)o1	i	i	i	i	i	/	/	/	/
CCN(CC)S(=O)(=O)c1ccc(Cl)nc1	i	i	i	i	9.27*	i	i	i	i
CCN1CC2=C(OC(N)=C(C#N)C2c2ccccc2)/C(=C\c2ccccc2)C1 (configuration not stated)	i	i	i	i	22.2*	i	i	i	i
CN(C)Cc1nc2c(c(=O)[nH]1)C1(CCCCC1)Cc1ccccc1-2	i	i	i	i	i	/	/	/	/
O=C(Nc1nnc(SCC(=O)N2CCCCC2)s1)c1ccc(F)cc1F	i	i	i	i	6.78*	i	i	i	i
CS(=O)(=O)N1CCC(Oc2ccccc2C(=O)N2CCC[C@H]2CO)CC1	i	i	i	i	i	/	/	/	/
CCC(C)(C)n1nnnc1C(c1ccc(Cl)cc1)N1CCN(C)CC1 (configuration not stated)	i	i	i	i	11.2*	i	i	i	i
CCCn1c(-c2ccc(F)cc2)n[nH]c1=S	i	i	i	i	i	/	/	/	/
O=C(CSc1nc2ccccc2c(=O)n1-c1ccc(F)cc1F)Nc1ccc(N2CCOCC2)cc1	i	i	i	i	i	/	/	/	/
SMILES	RGS4 block	MrgX1 agonist	MrgX1 antagonist	RGS4 act	MrgX1 PAM	MrgX1 allo conf	HEK293 Ca flux	HEK293 Ca counter	HEK293 Ca cntr2	others
CN(C)CCNC(=O)c1cccc(S(=O)(=O)Nc2ccc(F)cc2)c1	i	i	i	i	i	/	/	/	/
Cc1cc(C)c2c(=O)n(CC(=O)Nc3ccc(Br)c(C)c3)sc2n1	i	i	i	i	7.05*	i	i	i	i
CC(=O)c1ccc(NC(=O)Nc2ccc3c(c2)nc(C)n3C)cc1	i	i	i	i	8.82*	i	i	i	i
CCN1C(N(C)C)=NC[C@@H]1Cc1ccccc1	/	i	i	/	i	/	/	/	/
COc1ccc(OCC(=O)Nc2ccccc2-c2ccccc2)cc1	i	i	i	i	12.2*	i	i	i	i
Cc1cc(C)c(C)c(S(=O)(=O)N(C)C2CCN(C)CC2)c1C	i	i	i	i	i	/	/	/	/
O=C(CS(=O)(=O)c1ccccc1)Nc1nc(-c2ccccc2)cs1	i	i	i	i	8.44*	i	i	i	i
CCC(C)(C)N(C(=O)CCC(=O)Nc1cc(C)on1)C(C(=O)NC(C)(C)C)c1ccc(OC)cc1 (configuration not stated)	i	i	i	i	i	/	/	/	/
Cc1cccc2nc3ccccc3nc12	i	i	i	i	9.32*	i	i	i	i
CCOC(=O)C1CCN(C(=O)CN2C(=O)c3cccnc3Oc3ccccc32)CC1	i	i	i	i	8.3*	i	i	i	i
Cc1cc(OCC(=O)Nc2ccccc2N2CCCC2)ccc1C(C)C	i	i	i	i	22.2*	13.1%*	i	i	i
CCc1nc2ccccc2c(C(=O)OCC(=O)N2CC(C)OC(C)C2)c1C (configuration not stated)	i	i	i	i	i	/	/	/	/
COc1ccc(/C=C/C(=O)NCCc2ccc(OC)c(OC)c2)cc1	i	i	i	i	i	/	/	/	/
COC(=O)C(NC(C)=O)(Nc1nc2c(C)cc(C)cc2s1)C(F)(F)F (configuration not stated)	i	i	i	i	17.1*	i	i	i	i
